S100A4 inh HTS = S100A4-myosin IIA interaction inhibition | P26447 | S100A4/TAMRA-MyoIIA peptide fluorescence polarization | inhibition, % at 10.7 µM | hit rate 0.14% among 360,000 | AID 652163;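 active means mean inhibition of at least 70% across replicates, with every replicate also reaching that level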
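Compound dosing: one dose per compound; test system: human S100A4 monomer with TAMRA-labelled myosin IIA peptide; probe or stimulus: TAMRA-labelled myosin IIA heavy-chain peptide probe, 5 nM; medium: HEPES buffer with Ca2+, pH 7.2; schedule: 5 min incubation before reading; benchmarks: neutral control DMSO, positive control TFP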
CRFBP-R2 block = CRF-BP/CRF-R2 complex antagonism. HEK293 CRF-R2/CRF-BP, CRF-induced calcium fluorescence. inhibition, % at 11.8 µM. hit rate 0.59% among 350,000. AID 588475;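 active means inhibition of the ligand-induced calcium signal above about 50% at the single tested concentration, limit read from the data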
PKA-R1A activ = activators of PKA-R1A complex | P00514+P68181 | PKA-R1A dissociation, Cy5-IP20 fluorescence polarization; scaled: DMSO 0%, 113 µM cGMP 100% | activation, % at 11.4 µM | hit rate 0.083% among 340,000 | AID 504707;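 active means percent activation above the mean of all tested compounds plus 3 SD, cut at about 19% in these data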;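 further: higher means more PKAc released from R1A so a rise in polarization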
SIRT5 inh = sirtuin-5 (human) deacylase inhibition; Q9NXA8; Purified SirT5, succinyl-peptide AMC, trypsin-coupled fluorescence; inhibition, % at 15 µM; hit rate 1.1% among 330,000; AID 652115; in the data active means inhibition above about 15%
PKA-R2B act = activators of human PKA-R2B complex; P22694+P31323; PKA-R2B holoenzyme dissociation, Cy5-IP20 fluorescence polarization; R2B truncated from residue 108, S112A mutant; 0% DMSO only, 100% 113 µM cGMP; hit rate 0.079% among 340,000; activation, % at 11.4 µM;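 active means activation above a cutoff set at the mean over all compounds plus 3 SD, cut at about 18% in these data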;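 further: higher means more holoenzyme dissociation and a rise in polarization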
Target sequence (P31323 whole entry, looked up, other chains not shown, the tested form may be a part): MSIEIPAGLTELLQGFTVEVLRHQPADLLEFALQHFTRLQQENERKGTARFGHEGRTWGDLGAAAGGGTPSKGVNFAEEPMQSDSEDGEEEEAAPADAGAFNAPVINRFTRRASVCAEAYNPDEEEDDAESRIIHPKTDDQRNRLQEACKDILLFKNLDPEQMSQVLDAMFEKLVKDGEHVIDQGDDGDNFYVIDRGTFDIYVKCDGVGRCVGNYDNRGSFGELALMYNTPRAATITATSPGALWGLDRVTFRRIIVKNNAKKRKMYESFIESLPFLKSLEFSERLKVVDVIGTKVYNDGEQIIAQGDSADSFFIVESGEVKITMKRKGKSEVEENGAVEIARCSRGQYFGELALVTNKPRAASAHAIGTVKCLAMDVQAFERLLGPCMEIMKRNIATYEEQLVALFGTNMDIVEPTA
Numbers without * were called inactive; nt = no result given. An excerpt weighted towards active compounds, which were near 1.5% of everything screened.

SMILES	S100A4 inh HTS	CRFBP-R2 block	PKA-R1A activ	SIRT5 inh	PKA-R2B act
Cc1ccccc1CCNC(=O)CCn1nc(C)c2c(C)n(-c3ccccc3)nc2c1=O	-4	-4	2	-1	-1
C/C(=N\Nc1ccc(C(=O)O)cc1)c1ccc2c(c1)Nc1ccccc1S2	-7	-4	10	24*	-7
CCc1ccc(OCCNC(=O)c2ccccc2SCc2ccccc2)cc1	nt	3	4	nt	-6
COc1cccc(CNC(=O)[C@H]2CCCN2C(=O)[C@H]2CCCN2)c1	-3	nt	nt	nt	nt
C[C@H]1COc2cc(NCCO)ccc2S(=O)(=O)N1	2	nt	nt	19*	nt
COc1ccc(C(=O)C2CCN(CC(=O)Nc3cc(C)cc(C)c3)CC2)cc1	4	-5	-9	-2	-10
COc1ccc(NC(=O)Nc2ccc(O)c3ccccc23)cc1	0	50*	nt	1	nt
Cc1ccc(S(=O)(=O)N(C)C[C@H]2OCc3ccccc3-c3c(n(C)c4ccccc34)C(=O)N([C@H](C)CO)C[C@@H]2C)cc1	-3	nt	nt	10	nt
CCCNC(=O)N1[C@@H]2c3ccc(-c4ccccc4OC)c(=O)n3C[C@@H]2[C@@H](CO)[C@@H]1C(=O)NC1CCC1	116*	nt	nt	-12	nt
Brc1ccc(-c2csc(N3CCOCC3)n2)cc1	4	-7	2	-4	12
O=C(O)c1cccc(N/N=C/c2cc(Br)cc(Br)c2O)c1	nt	64*	-11	nt	-9
Cc1ccc(S(=O)(=O)N(C)C[C@@H]2OCCCC[C@@H](C)Oc3ccc(NS(=O)(=O)c4ccccc4)cc3C(=O)N([C@H](C)CO)C[C@H]2C)cc1	-15	nt	nt	22*	nt
O=[N+]([O-])c1cccc(C=NNc2ccc3ccccc3n2)c1O	10	78*	3	0	-8
COc1ccc(C(=O)Nn2c(SCC(=O)NC3CCCCC3)nc3ccccc3c2=O)cc1	nt	75*	-6	nt	-7
CCOc1cc(/C=N/NC(=O)c2ccccc2OCc2ccc(F)cc2)ccc1O	3	56*	-17	-4	-8
C[C@@H]1CN([C@@H](C)CO)C(=O)c2cc(NC(=O)c3ccncc3)ccc2O[C@@H](C)CCCCO[C@@H]1CN(C)C(=O)Nc1ccc(C(F)(F)F)cc1	11	nt	nt	3	nt
CCC(=O)N1CC2(C1)CN(Cc1cccc(OC)c1)[C@H](CO)c1[nH]c3cc(OC)ccc3c12	0	nt	nt	1	nt
COC(=O)C1=NNC(C(=O)c2ccco2)C1c1ccccc1 (stereo not drawn)	2	3	1	22*	-1
COc1ccc(COCC23N=C4SCCCN4[C@H](c4ccccc4O2)[C@H]3COC(=O)c2ccccc2)cc1	5	nt	nt	-1	nt
CCOc1ccc(C(=O)CSCCC(=O)O)cc1	12	25	-3	112*	0
CCCCc1ccc(NC(=O)Nc2cccnc2)cc1	-2	-8	-7	5	-7
CCCNC(=O)Nc1ccc2c(c1)C(=O)N(C)C[C@@H](OC)[C@@H](C)CN(Cc1ccc(-c3ccccn3)cc1)[C@H](C)CO2	0	nt	nt	4	nt
Cc1nnc(-c2cnn(C)c2N)n1CCCN(C)C	13	0	-4	0	0
CC1(O)c2ccccc2C(=O)N1Cc1ccccc1 (stereo not drawn)	nt	-2	-6	nt	4
Cc1ccc(S(=O)(=O)Nc2ccc3c(c2)C(=O)N([C@@H](C)CO)C[C@H](C)[C@H](CN(C)C(=O)NC(C)C)O3)cc1	2	nt	nt	nt	nt
S=C(NCc1ccc(Cl)c(Cl)c1)Nc1ccc2c(c1)OCO2	0	69*	-5	nt	-2
CC1=C(C(=O)N2CCOCC2)CC(CC(=O)NC2CC2)C(=O)N1CCC1=CCCCC1 (stereo not drawn)	-2	nt	nt	17*	nt
COc1ccc2c3c(n(C)c2c1)[C@H](CO)N(CC1CCCCC1)CC31CCN(C(C)=O)CC1	-9	nt	nt	5	nt
